Data taken from ChEMBL document CHEMBL2331200, “Synthesis and bioevaluation of [(18)F]4-fluoro-m-hydroxyphenethylguanidine ([(18)F]4F-MHPG): a novel radiotracer for quantitative PET studies of cardiac sympathetic innervation” (Bioorg Med Chem Lett, 2013).

Columns and labels:
[1] = Biodistribution in iv dosed rhesus monkey liver; assay type: ADME, organism-based, Macaca mulatta; settings: in vivo
Summary of the method: (§1)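 Dynamic PET imaging of a single nonhuman primate after injection of the 18F tracer. Regional heart, liver and lung activity was read from the images. Heart-to-blood activity ratios were taken at 80–90 min post-injection.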

[2] = Biodistribution in iv dosed rhesus monkey lungs; assay type: ADME, organism-based, Macaca mulatta, Lung; settings: in vivo; summary of the method: as §1
[3] = Biodistribution in iv dosed rhesus monkey heart; assay type: ADME, organism-based, Macaca mulatta; settings: in vivo; summary of the method: as §1
[4] = Biodistribution in iv dosed rhesus monkey left ventricle; assay type: ADME, organism-based, Macaca mulatta, Heart left ventricle; settings: in vivo; summary of the method: as §1
Heart = experiment: Drug uptake in rat heart assessed as neuronal uptake rate per gram of wet weight after 10 mins constant infusion measured up to 140 mins; assay type: ADME, tissue-based; settings: ex_vivo
Summary of the method: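 Isolated working rat heart with uptake-2 blocked by 54 μM corticosterone in the perfusion buffer. Radiotracer was infused for 10 min at constant perfusate concentration to give the neuronal uptake rate Kup (ml/min/g wet).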

SMILES	Drug uptake [1]	Drug uptake [2]	Drug uptake [3]	Drug uptake [4]	Drug uptake (Heart) [mL/min/g]
N=C(N)NCCc1ccc([18F])c(O)c1	Active	Not Active	Active	Active	–
N=C(N)NCc1ccc([18F])cc1	–	–	–	–	1.2
C[C@H](N[11CH3])[C@H](O)c1cccc(O)c1	Active	–	–	–	–
N=C(N)NCc1cccc([123I])c1 [IOBENGUANE I 123]	Active	–	–	–	–
